ChEMBL document CHEMBL1126908, “Synthesis and evaluation of new 6-amino-substituted benzo[c]phenanthridine derivatives” (J Med Chem, 1993)
≈ marks a conversion by molar mass, not a printed value.

Experiments:
L1210 = assay: Cytotoxicity against murine lymphoblastic leukemia cells (L1210).; type: functional, cell-based; settings: Mus musculus
How it was run: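 Murine L1210 cells grown in Dulbecco's MEM with 10% fetal calf serum at 37 °C, 5% CO2. Cells seeded, then after 24 h compounds added in duplicate at various concentrations and incubated 24 h. Cells counted by Coulter counter. IC50 taken as the dose giving 50% growth inhibition, extrapolated from regression curves of non-toxic experimental points.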

P388 [1] = assay: (§1) Cytotoxicity was measured on murine leukemia p388; type: functional, cell-based; settings: Mus musculus
How it was run: (§2)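 Cells (P388, or camptothecin-resistant P388 CPT0.3) incubated 96 h at 37 °C with various drug concentrations. Viability read by neutral red staining. IC50 taken as the concentration giving 50% growth inhibition.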

P388 [2] = assay: (§3) Cytotoxicity was measured on murine leukemia p388 CPT 0.3; type: functional, cell-based; settings: Mus musculus; how it was run: as §2
P388 [3] = assay: as §1; type: functional; settings: Mus musculus; how it was run: as §2
P388 [4] = assay: as §3; type: functional; settings: Mus musculus; how it was run: as §2
[5] = The ratio of the mean survival time of treated animals on the mean survival time of controls multiplied by 100.It is measured at dose of 100 mg/kg; T/C value; type: functional
How it was run: (§4)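 Female BDF1 mice inoculated IP with 10⁶ P388 leukemia cells on day 0, with 10 controls and 6 mice per test group. Compounds given IP as 0.2-mL PBS solutions on days 1, 3 and 7. T/C = mean survival time of treated mice / mean survival time of controls × 100.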

[6] = Cytotoxicity was measured on human mammary adenocarcinoma cells(Calc 18); type: functional, cell-based
How it was run: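 Human mammary adenocarcinoma Calc 18 cells exposed to various drug concentrations for 96 h at 37 °C. Viability read by neutral red staining. IC50 is the concentration giving 50% growth inhibition.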

[7] = target: DNA topoisomerase 2-beta (Homo sapiens) (UniProt Q02880); assay: Inhibition of topoisomerase II; settings: Bos taurus
DNA topoisomerase 2-beta (Homo sapiens), sequence (Q02880 whole entry): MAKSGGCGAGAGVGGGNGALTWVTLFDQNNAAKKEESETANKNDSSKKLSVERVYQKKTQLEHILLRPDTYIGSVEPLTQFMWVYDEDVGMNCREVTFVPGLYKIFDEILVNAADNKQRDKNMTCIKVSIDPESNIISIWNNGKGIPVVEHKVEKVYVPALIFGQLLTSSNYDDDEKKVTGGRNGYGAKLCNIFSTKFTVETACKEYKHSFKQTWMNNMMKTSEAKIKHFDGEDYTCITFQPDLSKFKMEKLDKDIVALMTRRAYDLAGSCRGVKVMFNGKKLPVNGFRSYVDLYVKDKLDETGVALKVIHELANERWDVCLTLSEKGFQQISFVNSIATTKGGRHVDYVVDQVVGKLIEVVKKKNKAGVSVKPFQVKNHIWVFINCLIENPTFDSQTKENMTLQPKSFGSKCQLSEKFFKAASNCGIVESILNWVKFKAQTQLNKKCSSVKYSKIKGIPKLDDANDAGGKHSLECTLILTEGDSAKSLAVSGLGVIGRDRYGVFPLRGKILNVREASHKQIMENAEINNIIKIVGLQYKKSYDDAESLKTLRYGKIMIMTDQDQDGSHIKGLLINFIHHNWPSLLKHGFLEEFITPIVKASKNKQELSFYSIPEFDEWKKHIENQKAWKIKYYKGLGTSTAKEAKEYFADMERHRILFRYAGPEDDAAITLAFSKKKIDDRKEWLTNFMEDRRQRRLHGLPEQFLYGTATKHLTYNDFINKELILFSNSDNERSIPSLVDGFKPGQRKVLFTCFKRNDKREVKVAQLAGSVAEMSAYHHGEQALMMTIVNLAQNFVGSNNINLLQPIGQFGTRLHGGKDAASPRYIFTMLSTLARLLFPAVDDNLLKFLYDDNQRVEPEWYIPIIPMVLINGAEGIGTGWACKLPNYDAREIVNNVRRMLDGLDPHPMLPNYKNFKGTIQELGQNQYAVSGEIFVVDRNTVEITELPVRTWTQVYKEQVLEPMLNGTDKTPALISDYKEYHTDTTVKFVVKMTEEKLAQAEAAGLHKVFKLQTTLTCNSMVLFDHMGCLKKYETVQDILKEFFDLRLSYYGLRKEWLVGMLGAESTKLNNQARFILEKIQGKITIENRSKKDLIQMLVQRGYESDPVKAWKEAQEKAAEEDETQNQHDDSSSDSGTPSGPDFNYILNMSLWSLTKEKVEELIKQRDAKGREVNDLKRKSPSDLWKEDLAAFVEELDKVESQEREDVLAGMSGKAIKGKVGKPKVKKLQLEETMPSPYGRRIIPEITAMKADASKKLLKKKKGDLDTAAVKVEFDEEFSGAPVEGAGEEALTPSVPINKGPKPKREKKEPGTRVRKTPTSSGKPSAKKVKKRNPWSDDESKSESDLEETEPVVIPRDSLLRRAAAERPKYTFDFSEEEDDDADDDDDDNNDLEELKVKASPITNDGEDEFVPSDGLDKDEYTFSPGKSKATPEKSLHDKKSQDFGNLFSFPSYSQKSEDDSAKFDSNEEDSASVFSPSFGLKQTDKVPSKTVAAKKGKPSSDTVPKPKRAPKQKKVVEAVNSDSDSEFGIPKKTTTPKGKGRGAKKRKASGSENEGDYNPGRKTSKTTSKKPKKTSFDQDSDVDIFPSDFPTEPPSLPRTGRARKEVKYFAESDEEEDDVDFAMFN
How it was run: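 Topoisomerase I or II purified from calf thymus, tested in a DNA cleavage assay. Read-out is the minimal inhibitory concentration (μM), meaning the lowest concentration that gives detectable stimulation of DNA cleavage.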

[8] = The ratio of the mean survival time of treated animals on the mean survival time of controls multiplied by 100.It is measured at dose of 20 mg/kg; T/C value; type: functional; how it was run: as §4
[9] = The ratio of the mean survival time of treated animals on the mean survival time of controls multiplied by 100.It is measured at dose of 40 mg/kg; T/C value; type: functional; how it was run: as §4
[10] = The ratio of the mean survival time of treated animals on the mean survival time of controls multiplied by 100.It is measured at dose of 5 mg/kg; T/C value; type: functional; how it was run: as §4
[11] = The ratio of the mean survival time of treated animals on the mean survival time of controls multiplied by 100.It is measured at dose of 10 mg/kg; T/C value; type: functional; how it was run: as §4
[12] = test system: P388 leukemia cells (Mus musculus); assay: Cytotoxicity was measured on cultured murine leukemia cells (P388)

SMILES | IC50 (L1210) | IC50 [6] | MIC [7] | further results
COc1cc2c(ccc3c4cc(OC)c(OC)cc4c[n+](C)c23)cc1O.[Cl-] [FAGARONINE] | 2000 nM | – | – | IC50 (P388 [1]): 2000 nM; IC50 (P388 [2]): > 10000 nM; IC90 (P388 [3]): 6000 nM; IC90 (P388 [4]): > 10000 nM; Ratio [5]: 265
CN(C)CCNc1nc2c3ccc(O)cc3ccc2c2ccccc12 | 500 nM | 1000 nM | 1 µM (≈ 0.331 µg/mL) | Ratio [8]: 118; Ratio [9]: 101; Ratio [10]: 93; Ratio [11]: 138
COc1ccc2c(ccc3c4ccccc4c(NCCN(C)C)nc23)c1 | 3000 nM | 3000 nM | 10 µM (≈ 3.45 µg/mL) | –
COc1cc([C@@H]2c3cc4c(cc3[C@@H](O[C@@H]3O[C@@H]5CO[C@@H](C)O[C@H]5[C@H](O)[C@H]3O)[C@H]3COC(=O)[C@H]23)OCO4)cc(OC)c1O | – | – | 0.1 µM (≈ 0.0589 µg/mL) | –
CN(C)CCCNc1nc2c3cc(O)ccc3ccc2c2ccccc12 | 3400 nM | 2500 nM | > 10 µM | Ratio [8]: 73; Ratio [10]: 91; Ratio [11]: 90
COc1ccc2ccc3c4ccccc4c(NCCCN(C)C)nc3c2c1 | 2600 nM | – | – | –
CN(C)CCNc1nc2c3ccccc3ccc2c2ccccc12 | > 90000 nM | – | – | –
COc1cc2c(NCCN(C)C)nc3c4cc5c(cc4ccc3c2cc1OC)OCO5 | 300 nM | 600 nM | 1 µM (≈ 0.419 µg/mL) | IC50 (P388 [1]): 900 nM; IC50 (P388 [2]): 150 nM; IC90 (P388 [3]): 3500 nM; IC90 (P388 [4]): 3500 nM; Ratio [8]: 92; Ratio [10]: 99; Ratio [11]: 103
COc1ccc2c(ccc3c4ccccc4c(NCCCN(C)C)nc23)c1 | 3400 nM | 2500 nM | > 10 µM | –
COc1ccc2c(c1)c(NCCN(C)C)nc1c3ccc(O)cc3ccc21 | – | 1500 nM | 10 µM (≈ 3.61 µg/mL) | –
CN(C)CCNc1nc2c3ccc(O)cc3ccc2c2ccc(O)cc12 | 500 nM | 1000 nM | 3 µM (≈ 1.04 µg/mL) | Ratio [8]: 111; Ratio [10]: 119; Ratio [11]: 111
CC[C@@]1(O)C(=O)OCc2c1cc1n(c2=O)Cc2cc3ccccc3nc2-1 [CAMPTOTHECIN] | – | – | > 100 µM | IC50 [12]: 15 nM
COc1ccc2c(ccc3c4ccc(OC)cc4c(NCCN(C)C)nc23)c1 | 1700 nM | 1500 nM | 10 µM (≈ 3.75 µg/mL) | –
CN(C)CCNc1nc2c3cc(O)ccc3ccc2c2ccccc12 | 500 nM | 3000 nM | 10 µM (≈ 3.31 µg/mL) | Ratio [8]: 102; Ratio [10]: 92; Ratio [11]: 83
COc1cc2ccc3c4cc(OC)c(OC)cc4c(NCCN(C)C)nc3c2cc1OC | > 5000 nM | 3000 nM | > 10 µM | –
CN(C)CCCNc1nc2c3ccc(O)cc3ccc2c2ccc(O)cc12 | 4500 nM | > 10000 nM | 10 µM (≈ 3.61 µg/mL) | –
COc1ccc2c(ccc3c4ccc(OC)cc4c(NCCCN(C)C)nc23)c1 | 2500 nM | 3000 nM | > 10 µM | –
CN(C)CCCNc1nc2c3ccc(O)cc3ccc2c2ccccc12 | 2600 nM | 3000 nM | > 10 µM | –
COc1ccc2ccc3c4ccccc4c(NCCN(C)C)nc3c2c1 | 2500 nM | – | – | –
